One series deals with RAW264.7. Kind of series: Cytotoxicity against mouse RAW264.7 cells assessed as reduction in cell viability at < 40 ug/ml incubated for 16 hrs by MTT assay. The conditions noted are these: raw264.7, 16 h.
Series [1] has as its system Staphylococcus aureus. The experiment in a line: Antibacterial activity against Staphylococcus aureus 144 assessed as inhibition of visible growth incubated for 24 hrs by CLSI protocol based broth microdilution method. It is filed as functional.
A further series deals with Cytochrome P450 3A4 (Homo sapiens, UniProt P08684). The experiment in a line: Inhibition of CYP3A4 in human liver microsomes using testosterone as substrate incubated for 5 mins followed by NADPH addition and measured after 5 mins by LC/MS/MS analysis. The method, boiled down: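 Final conditions: human liver microsomes 0.2 mg/mL, testosterone 20 μmol/L, 0.1 M Tris pH 7.4, inhibitor at 2.5–80 μM. Plates were preincubated 5 min at 37 °C, then started with NADPH (final 1 mmol/L) and run 5 min. Reaction was stopped with acetonitrile containing loratadine as internal standard, and the supernatant was analysed by LC-MS/MS. IC50 was determined.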
Sequence of Cytochrome P450 3A4 (P08684 whole entry): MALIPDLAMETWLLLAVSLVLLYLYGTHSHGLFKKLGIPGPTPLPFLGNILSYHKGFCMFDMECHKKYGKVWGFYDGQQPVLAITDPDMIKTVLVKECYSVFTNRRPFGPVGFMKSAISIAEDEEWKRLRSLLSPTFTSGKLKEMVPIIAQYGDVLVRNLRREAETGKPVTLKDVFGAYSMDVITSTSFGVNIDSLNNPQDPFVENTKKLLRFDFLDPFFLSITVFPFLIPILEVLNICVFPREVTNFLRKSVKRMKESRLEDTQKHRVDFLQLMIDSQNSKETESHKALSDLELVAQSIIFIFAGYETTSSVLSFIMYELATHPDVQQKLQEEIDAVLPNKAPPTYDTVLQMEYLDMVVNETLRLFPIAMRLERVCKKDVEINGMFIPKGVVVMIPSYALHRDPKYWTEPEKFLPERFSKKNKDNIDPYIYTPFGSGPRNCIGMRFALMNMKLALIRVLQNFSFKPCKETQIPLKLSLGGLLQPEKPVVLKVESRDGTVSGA

In series [2] the test system is Staphylococcus aureus. Kind of series: Antibacterial activity against methicillin-resistant Staphylococcus aureus ATCC 43300 assessed as reduction in bacterial growth at 4 times of MIC measured at 3 hrs by time kill assay. It is filed as functional. The method, boiled down: (§1)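 MRSA was grown in MH broth at 37 °C for 4.5 h and diluted to 1×10^6 CFU/mL. Compound was added at 1, 2, 4, 8, 16 or 32 × MIC; growth control had 0.9% saline only. Cultures were shaken at 37 °C and sampled at 0, 3, 6, 9 and 24 h. Samples were serially diluted in saline and plated on MH agar, with CFU counted after 24 h at 37 °C. Run in triplicate.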

The test system of series [3] is Staphylococcus aureus. Kind of series: Bactericidal activity against methicillin-resistant Staphylococcus aureus ATCC 43300 assessed as reduction in bacterial growth at 1 to 32 times of MIC measured upto 24 hrs by time kill assay. It is filed as functional, organism-based. The conditions noted are these: time hrs <=24, TDE = time-dependent effect. The method, boiled down: as §1

The subject of series [4] is Staphylococcus aureus. The experiment in a line: Antibacterial activity against Staphylococcus aureus ATCC 29213 assessed as inhibition of visible growth incubated for 24 hrs by CLSI protocol based broth microdilution method. It is filed as functional.
In series [5] the target is T1, Bacterial 70S ribosome (Bacteria) (UniProt P0A7V0+P60723+P0AG67+P0A7R5+P0A7R9+P0A7S3+P0A7S9+P0AG59+P0ADZ4+P0A7T3+P0AG63+P0A7T7+P0A7U3+P0A7U7+P68679+P0A7V3+P0A7V8+P0A7W1+P02358+P02359+P0A7W7+P0A7X3+P0A7J3+P0A7J7+P0AA10+P0ADY3+P02413+P0ADY7+P0AG44+P0C018+P0A7K6+P0A7L0+P0A7L3+P0AG48+P61175+P0ADZ0+P60624+P68919+P0A7L8+P0A7M2+P0A7M6+P60422+P0AG51+P0A7N1+P0A7M9+P0A7N4+P0A7N9+P0A7P5+P0A7Q1+Q2EEQ2+P0A7Q6+P60438+P62399+P0AG55+P0A7K2). The experiment in a line: Binding affinity to Staphylococcus aureus ATCC 43300 50S ribosome assessed as dissociation rate constant by SPR analysis. The format is subcellular. The method, boiled down: (§2)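 The 50S subunit was purified from ATCC 43300 by sucrose cushion, a 7–30% sucrose gradient and PEG precipitation. Compounds at 100 µM in DMSO were photo-crosslinked onto the chip and printed four times each. Ribosome at 200–3200 nM in PBST (pH 7.4, 0.1% Tween 20) was run at 4 °C: association 600 s, then dissociation 360 s, both at 0.5 µL/s. Surface was regenerated with glycine-HCl pH 2.0.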

Series [6] deals with Staphylococcus aureus. Kind of series: Antibacterial activity against Staphylococcus aureus AD3 assessed as inhibition of visible growth incubated for 24 hrs by CLSI protocol based broth microdilution method. It is filed as functional.
For series [7], the system named is Staphylococcus aureus. Kind of series: Antibacterial activity against methicillin-resistant Staphylococcus aureus ATCC 43300 assessed as inhibition of visible growth incubated for 24 hrs by CLSI protocol based broth microdilution method. It is filed as functional.
For series [8], the system named is Staphylococcus aureus. Kind of series: In vivo antibacterial activity against methicillin-resistant Staphylococcus aureus ATCC 43300 infected in ICR/Swiss mouse model of neutropenic thigh infection assessed as reduction in bacterial growth at 20 mg/kg, iv administered 2 hrs after infection and tissue collected after 24 hrs and measured after 24 hrs […]. The format is functional. The method, boiled down:
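Female ICR/Swiss mice, 6 weeks old, were made neutropenic with ip cyclophosphamide (150 mg/kg at day −4, 100 mg/kg at day −1). Each thigh received about 10^7 CFU/mL MRSA in 0.1 mL. At 2 h, mice got a single iv dose of 20 mg/kg or saline, with 3 mice (6 thighs) per group. At 24 h, thighs were homogenized in iced saline, diluted and plated on MH agar, and CFU counted after 24 h at 37 °C.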

Series [9] addresses T1, Bacterial 70S ribosome (Bacteria). Kind of series: Binding affinity to Staphylococcus aureus ATCC 43300 50S ribosome assessed as association constant by SPR analysis. The format is subcellular. The method, boiled down:
as §2

Molecules are shown by their SMILES. Values after ≈ are worked out from the molar mass of the structure shown.

`C=C[C@]1(C)C[C@@H](OC(=O)CSc2nc(N)n(C(=O)c3ccc(C)cc3)n2)[C@]2(C)[C@H](C)CC[C@]3(CCC(=O)[C@H]32)[C@@H](C)[C@@H]1O`: the Activity result with RAW264.7 was “Non-Toxic”; in the series on Staphylococcus aureus [2] it was -1.95 log10CFU/ml; in the series with Staphylococcus aureus [3] it was “Tde”; in the series on Staphylococcus aureus [8], 1.89 log10CFU/g. In addition, the MIC with Staphylococcus aureus [1], in the series on Staphylococcus aureus [4], in the series with Staphylococcus aureus [6] and in the series on Staphylococcus aureus [7] was 0.125 µg/mL (≈ 0.21 µM) throughout. The compound further displayed an IC50 on Cytochrome P450 3A4 of 3.95 µM. The Kdiss in series [5] is 2.2 10^-4M. In addition, in [9], the Ka is 4.16 10^2/Ms.

The record behind these values is ChEMBL document CHEMBL4814060, “Design, synthesis and biological evaluation of novel pleuromutilin derivatives as potent anti-MRSA agents targeting the 50S ribosome” (Bioorg Med Chem, 2021).
